Source: ChEMBL document CHEMBL5247578, “Effective synthesis of benzimidazoles-imidazo[1,2-a]pyrazine conjugates: A comparative study of mono-and bis-benzimidazoles for antitumor activity” (Eur J Med Chem, 2019)

Legend:
Format in all cases: functional
TK-10 = experiment: Growth inhibition against human TK-10 cells incubated for 48 hrs by sulforhodamine B assay
SK-MEL-2 [1] = experiment: Antiproliferative activity against human SK-MEL-2 cells assessed as cell growth at 0.000001 M incubated for 48 hrs by SRB assay relative to control; settings: read-out: Activity
UACC-257 = experiment: Antiproliferative activity against human UACC-257 cells assessed as cell growth at 0.00000001 M incubated for 48 hrs by SRB assay relative to control; settings: dose 10 nM, read-out: Activity
UACC-62 [2] = experiment: Antiproliferative activity against human UACC-62 cells assessed as cell growth at 0.0000001 M incubated for 48 hrs by SRB assay relative to control; settings: dose 100 nM, read-out: Activity
NCI/ADR-RES = experiment: Antiproliferative activity against human NCI/ADR-RES cells assessed as cell growth at 0.00001 M incubated for 48 hrs by SRB assay relative to control; settings: read-out: Activity
SK-MEL-2 [3] = experiment: Growth inhibition against human SK-MEL-2 cells assessed as total growth inhibitory concentration incubated for 48 hrs by sulforhodamine B assay
DU-145 = experiment: Antiproliferative activity against human DU-145 cells assessed as cell growth at 0.000001 M incubated for 48 hrs by SRB assay relative to control; settings: read-out: Activity
Procedure, shortened: (§1)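 NCI-60 five-dose screen (10^-4 to 10^-8 M). Cells grown in RPMI 1640 with 5% FBS and 2 mM L-glutamine, plated at 5,000-40,000 cells/well and preincubated 24 h. Drug given from DMSO stock, then 48 h at 37 °C, 5% CO2. For adherent lines, cells fixed with cold TCA, SRB-stained and read at 515 nm. Percent growth taken against time-zero and untreated control.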

UACC-62 [4] = experiment: Antiproliferative activity against human UACC-62 cells assessed as cell growth at 0.000001 M incubated for 48 hrs by SRB assay relative to control; settings: read-out: Activity
NCI-H226 = experiment: Antiproliferative activity against human NCI-H226 cells assessed as cell growth at 0.00000001 M incubated for 48 hrs by SRB assay relative to control; settings: dose 10 nM, read-out: Activity
MDA-MB-435 = experiment: Antiproliferative activity against human MDA-MB-435 cells assessed as cell growth at 0.000001 M incubated for 48 hrs by SRB assay relative to control; settings: read-out: Activity
T47D = experiment: Antiproliferative activity against human T47D cells assessed as cell growth at 0.00000001 M incubated for 48 hrs by SRB assay relative to control; settings: dose 10 nM, read-out: Activity
SW-620 [5] = experiment: Growth inhibition against human SW620 cells incubated for 48 hrs by sulforhodamine B assay
SF-268 = experiment: Antiproliferative activity against human SF-268 cells assessed as cell growth at 0.00001 M incubated for 48 hrs by SRB assay relative to control; settings: read-out: Activity
UACC-62 [6] = experiment: Antiproliferative activity against human UACC-62 cells assessed as cell growth at 0.0001 M incubated for 48 hrs by SRB assay relative to control; settings: read-out: Activity
SF-539 = experiment: Antiproliferative activity against human SF-539 cells assessed as cell growth at 0.00001 M incubated for 48 hrs by SRB assay relative to control; settings: read-out: Activity
SNB-19 = experiment: Antiproliferative activity against human SNB-19 cells assessed as cell growth inhibition by measuring lethal concentration incubated for 48 hrs by sulforhodamine B assay; settings: read-out: LC50 (the source's name)
Procedure, shortened: (§2)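 NCI-60 five-dose screen (10^-4 to 10^-8 M, 10-fold dilutions; DMSO stocks). Cells in RPMI 1640 with 5% FBS and 2 mM L-glutamine, preincubated 24 h, then exposed 48 h at 37 °C, 5% CO2. Fixed with cold TCA, stained with 0.4% SRB, absorbance read at 515 nm. Time-zero plates used as reference. LC50 taken from [(Ti-Tz)/Tz]×100 […].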

OVCAR-3 [7] = experiment: Growth inhibition against human OVCAR-3 cells assessed as total growth inhibitory concentration incubated for 48 hrs by sulforhodamine B assay
Hs-578T = experiment: Antiproliferative activity against human Hs-578T cells assessed as cell growth at 0.000001 M incubated for 48 hrs by SRB assay relative to control; settings: read-out: Activity
Procedure, shortened: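 NCI-60 five-dose mode, 10^-4 to 10^-8 M in 10-fold steps. RPMI 1640, 5% FBS, 2 mM L-glutamine; 24 h preincubation, then 48 h drug exposure at 37 °C. Stocks in DMSO at 400× the top concentration, diluted in medium with gentamicin. TCA fixation, SRB staining, absorbance at 515 nm. Percent growth from time-zero (Tz), control (C) and test (Ti) readings.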

HCT-116 [8] = experiment: Antiproliferative activity against human HCT-116 cells assessed as cell growth at 0.0000001 M incubated for 48 hrs by SRB assay relative to control; settings: dose 100 nM, read-out: Activity; procedure, shortened: as §1
OVCAR-3 [9] = experiment: Antiproliferative activity against human OVCAR-3 cells assessed as cell growth at 0.00001 M incubated for 48 hrs by SRB assay relative to control; settings: read-out: Activity
786-0 = experiment: Antiproliferative activity against human 786-0 cells assessed as cell growth at 0.0000001 M incubated for 48 hrs by SRB assay relative to control; settings: dose 100 nM, read-out: Activity
Procedure, shortened: (§3)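 NCI-60 five-dose screen over 10^-4–10^-8 M (10-fold dilutions). Cells grown in RPMI 1640 with 5% FBS and 2 mM L-glutamine, seeded at 5,000–40,000 cells/well and preincubated 24 h. Drug from DMSO stock, 48 h at 37 °C, 5% CO2. Adherent cells TCA-fixed and stained with 0.4% SRB; A515 read. Percent growth = (Ti−Tz)/(C−Tz)×100, or (Ti−Tz)/Tz×100 when Ti<Tz.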

U-251 = experiment: Antiproliferative activity against human U-251 cells assessed as cell growth inhibition by measuring lethal concentration incubated for 48 hrs by sulforhodamine B assay; settings: read-out: LC50 (the source's name); procedure, shortened: as §2
HCT-15 = experiment: Growth inhibition against human HCT-15 cells incubated for 48 hrs by sulforhodamine B assay
SW-620 [10] = experiment: Antiproliferative activity against human SW620 cells assessed as cell growth at 0.0000001 M incubated for 48 hrs by SRB assay relative to control; settings: dose 100 nM, read-out: Activity
HCT-116 [11] = experiment: Antiproliferative activity against human HCT-116 cells assessed as cell growth at 0.00001 M incubated for 48 hrs by SRB assay relative to control; settings: read-out: Activity; procedure, shortened: as §1
CCRF-CEM = experiment: Antiproliferative activity against human CCRF-CEM cells assessed as cell growth at 0.0000001 M incubated for 48 hrs by SRB assay relative to control; settings: dose 100 nM, read-out: Activity; procedure, shortened: as §3
KM12 = experiment: Antiproliferative activity against human KM12 cells assessed as cell growth inhibition by measuring lethal concentration incubated for 48 hrs by sulforhodamine B assay; settings: read-out: LC50 (the source's name)
HL-60 = experiment: Antiproliferative activity against human HL-60 cells assessed as cell growth inhibition by measuring lethal concentration incubated for 48 hrs by sulforhodamine B assay; settings: read-out: LC50 (the source's name)
ACHN = experiment: Antiproliferative activity against human ACHN cells assessed as cell growth at 0.000001 M incubated for 48 hrs by SRB assay relative to control; settings: read-out: Activity; procedure, shortened: as §3
M14 = experiment: Antiproliferative activity against human M14 cells assessed as cell growth inhibition by measuring lethal concentration incubated for 48 hrs by sulforhodamine B assay; settings: read-out: LC50 (the source's name)

COc1ccc(-c2cn3ccnc3c(-c3ccc4ncn(C5CCCCC5)c4c3)n2)cc1
GI50 (TK-10): 2.99 µM | growth at 1 µM (SK-MEL-2 [1]): 49% | growth at 0.01 µM (UACC-257): 100% | growth at 0.1 µM (UACC-62 [2]): 90% | growth at 10 µM (NCI/ADR-RES): -4% | TGI (SK-MEL-2 [3]): > 100 µM | growth at 1 µM (DU-145): 51% | growth at 1 µM (UACC-62 [4]): 27% | growth at 0.01 µM (NCI-H226): 101% | growth at 1 µM (MDA-MB-435): 7% | growth at 0.01 µM (T47D): 85% | GI50 (SW-620 [5]): 0.734 µM | growth at 10 µM (SF-268): 25% | growth at 100 µM (UACC-62 [6]): 8% | growth at 10 µM (SF-539): -53% | CC50 (SNB-19): > 100 µM | TGI (OVCAR-3 [7]): > 100 µM | growth at 1 µM (Hs-578T): 53% | growth at 0.1 µM (HCT-116 [8]): 91% | growth at 10 µM (OVCAR-3 [9]): 10% | growth at 0.1 µM (786-0): 93% | CC50 (U-251): > 100 µM | GI50 (HCT-15): 0.722 µM | growth at 0.1 µM (SW-620 [10]): 99% | growth at 10 µM (HCT-116 [11]): -15% | growth at 0.1 µM (CCRF-CEM): 107% | CC50 (KM12): > 100 µM | CC50 (HL-60): > 100 µM | growth at 1 µM (ACHN): 40% | CC50 (M14): > 100 µM

c1ccc(Cn2cnc3ccc(-c4nc(-c5ccc6c(c5)ncn6C5CCCCC5)cn5ccnc45)cc32)cc1
GI50 (TK-10): 3.52 µM | growth at 1 µM (SK-MEL-2 [1]): 90% | growth at 0.01 µM (UACC-257): 101% | growth at 0.1 µM (UACC-62 [2]): 90% | growth at 10 µM (NCI/ADR-RES): -30% | TGI (SK-MEL-2 [3]): 4.85 µM | growth at 1 µM (DU-145): 93% | growth at 1 µM (UACC-62 [4]): 87% | growth at 0.01 µM (NCI-H226): 103% | growth at 1 µM (MDA-MB-435): 92% | growth at 0.01 µM (T47D): 86% | GI50 (SW-620 [5]): 3.4 µM | growth at 10 µM (SF-268): 2% | growth at 100 µM (UACC-62 [6]): 9% | growth at 10 µM (SF-539): -75% | CC50 (SNB-19): > 100 µM | TGI (OVCAR-3 [7]): 5.79 µM | growth at 1 µM (Hs-578T): 88% | growth at 0.1 µM (HCT-116 [8]): 93% | growth at 10 µM (OVCAR-3 [9]): -29% | growth at 0.1 µM (786-0): 86% | CC50 (U-251): > 100 µM | GI50 (HCT-15): 1.57 µM | growth at 0.1 µM (SW-620 [10]): 105% | growth at 10 µM (HCT-116 [11]): -74% | growth at 0.1 µM (CCRF-CEM): 113% | CC50 (KM12): > 100 µM | CC50 (HL-60): > 100 µM | growth at 1 µM (ACHN): 87% | CC50 (M14): > 100 µM
